Measurements from paper PMC7583637 (Bioconjugate Chemistry, 2020).
Where a SMILES comes first, the peptide text is derived from it. [ ]: non-standard residue; d: D form. Dip = N[C@H](C(=O)O)C(c1ccccc1)c1ccccc1; Chg = N[C@H](C(=O)O)C1CCCCC1; NMeA = CN[C@@H](C)C(=O)O

Columns and labels:
[1] = tested on: c-FLIP; conditions: 2′-MOE-RNA/DNA gapmer PSOs; cited from earlier work
[2] = tested on: c-FLIP mRNA; experiment: RT-qPCR of c-FLIP mRNA expression; type: cell-based, human; conditions: 300 nM, Lipofectamine LTX, 24 h; for Reduction of c-FLIP mRNA levels: A549, relative to reference genes, ΔΔCq, n = 3; for Effect on c-FLIP mRNA levels: A549
[3] = tested on: A549 cells; experiment: AlamarBlue viability assay after lipofection of SMC-PSO conjugates; type: cell-based, human; conditions: 100 nM, Lipofectamine LTX, 48 h, no TRAIL; for Loss of viability: relative to medium control
Summary of the method: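 A549 cells in DMEM with 10% FCS and 4 mM glutamine (37 °C, 5% CO2) were seeded at 5 × 10³ cells/well and grown 24 h to ~70% confluency. Conjugate in OptiMEM was complexed with PLUS Reagent, then Lipofectamine LTX (20 min, RT), and added at 100 nM final in antibiotic-free medium. After 48 h, cells were PBS-washed and given alamarBlue (1:10 in PBS) for 2 h at 37 °C. Fluorescence was read at 531/590 nm relative to medium control.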

[4] = target: XIAP L-Bir2-Bir3 (Homo sapiens, UniProt P98170); experiment: Competitive fluorescence polarization binding assay with Smac-1F probe
[5] = tested on: A549 cells; experiment: AlamarBlue viability assay, PNA-CPP and SMC-PNA-CPP conjugates or chloroquine; type: cell-based, human; conditions: control experiments, Figure S7A
[6] = tested on: Caspase 3 and 7 activity; experiment: Caspase 3/7 assay; type: cell-based, human; conditions: 200 nM conjugate, 2 ng/mL SuperKillerTRAIL, 24 h, DEVD-AFC
Summary of the method: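 A549 cells were seeded in 6-well plates 24 h ahead and lipofected to a final 200 nM with 2 ng/mL SuperKillerTRAIL. After 24 h, cells were harvested and lysed (HEPES/NaCl/EDTA/1% Triton X-100, pH 7.5; 20 min on ice with sonication), and protein was measured by BCA. 35 μg protein was mixed with 2× buffer (HEPES, 20 mM DTT, 20% glycerol, pH 7.5) containing 50 μM DEVD-AFC, 2 h at 37 °C in the dark. […] versus medium-treated control; SD shown.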

[7] = tested on: A549 cells; conditions: read-out: IC50, toxicity to A549 cells; cited from earlier work

Chain of XIAP L-Bir2-Bir3 (P98170 120-356): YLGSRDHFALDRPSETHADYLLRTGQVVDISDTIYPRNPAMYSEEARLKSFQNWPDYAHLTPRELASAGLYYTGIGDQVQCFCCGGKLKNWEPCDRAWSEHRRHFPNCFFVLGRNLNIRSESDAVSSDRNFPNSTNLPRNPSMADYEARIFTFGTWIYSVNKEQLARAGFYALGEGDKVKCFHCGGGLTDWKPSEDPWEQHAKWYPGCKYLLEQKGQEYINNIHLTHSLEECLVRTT

5'-ACTTGTCCCTGCTCCTTGAA-3' (full phosphorothioate, further chemistry not given here) [ISIS 23296, reference compound]
Knockdown reported in original publication [1]: 70%
Reduction of c-FLIP mRNA levels [2]: up to 50%
Loss of viability [3]: ca. 30%

5'-AGTTCTCTCTGCCCCTAGAT-3' (phosphorothioate, further chemistry not given here) [unconjugated, scrambled PSO, reference compound]
Effect on c-FLIP mRNA levels [2]: significant upregulation of c-FLIP levels
Effect on viability [3]: some decrease in viability

CN[C@@H](C)C(=O)N[C@H](C(=O)N1CCC[C@H]1C(=O)N[C@H](C(=O)NCC(N)=O)C(c1ccccc1)c1ccccc1)C1CCCCC1 [SMC, H-MeAla-Chg-Pro-Dip-Gly-NH2] (H-[NMeA][Chg]P[Dip]G-NH2)
IC50 [4]: 4.6 µM

CCN(CC)CCCC(C)Nc1ccnc2cc(Cl)ccc12 (centres unmarked) [chloroquine]
Concentration up to which viability of A549 cells is not affected [5]: up to 200 μM

Ac-Gly-Lys(N3-DBCO-ACTTGTCCCTGCTCCTTGAA)-Dap(AcS-Chg-Pro-Dip)-NH2 [AcSMC-PSO1]
Loss of viability [3]: ca. 30%

Ac-Gly-Lys(N3-DBCO-ACTTGTCCCTGCTCCTTGAA)-Dap(MeA-Chg-Pro-Dip)-NH2 [SMC-PSO1]
Loss of viability [3]: 40%

Ac-Gly-Lys(N3-DBCO-AGTTCTCTCTGCCCCTAGAT)-Dap(AcS-Chg-Pro-Dip)-NH2 [AcSMC-scrPSO1]
Effect on viability [3]: some decrease in viability

Ac-Gly-Lys(N3-DBCO-AGTTCTCTCTGCCCCTAGAT)-Dap(MeA-Chg-Pro-Dip)-NH2 [SMC-scrPSO1]
Loss of viability [3]: ca. 30%

AcS-Chg-Pro-Dip-Gly-Gly-Lys(N3-DBCO-ACTTGTCCCTGCTCCTTGAA)-Dap(AcS-Chg-Pro-Dip)-NH2 [(AcSMC)2-PSO1]
Reduction of c-FLIP mRNA levels [2]: around 40%

AcS-Chg-Pro-Dip-Gly-Gly-Lys(N3-DBCO-AGTTCTCTCTGCCCCTAGAT)-Dap(AcS-Chg-Pro-Dip)-NH2 [(AcSMC)2-scrPSO1]
Effect on c-FLIP mRNA levels [2]: upregulation of c-FLICE did not occur

MeA-Chg-Pro-Dip-Gly-Gly-Lys(N3-DBCO-ACTTGTCCCTGCTCCTTGAA)-Dap(MeA-Chg-Pro-Dip)-NH2 [(SMC)2-PSO1]
Reduction of c-FLIP mRNA levels [2]: around 40%
Loss of viability [3]: 50–60%
Increase of caspase 3/7 activity over background [6]: ~40 fold

MeA-Chg-Pro-Dip-Gly-Gly-Lys(N3-DBCO-AGTTCTCTCTGCCCCTAGAT)-Dap(MeA-Chg-Pro-Dip)-NH2 [(SMC)2-scrPSO1]
Effect on c-FLIP mRNA levels [2]: upregulation of c-FLICE did not occur

Penetratin
IC50 [7]: 60.8 µM

Transportan
IC50 [7]: 2.5 µM

octaarginine
IC50 [7]: > 1000 µM
